Measurements taken from ChEMBL document CHEMBL1122758, “Studies of the mode of action of antitumor triazenes and triazines. 6. 1-Aryl-3-(hydroxymethyl)-3-methyltriazenes: synthesis, chemistry, and antitumor properties” (J Med Chem, 1984).

Tests used:
Mus musculus [1] = test: Compound was evaluated in vivo for antitumor activity against TLX5S Lymphoma implanted mice and percentage increase in life span (%ILS(T/C)) was reported at a optimal dose of 20 mg/Kg; type: functional
[2] = In vitro biological stability and half-life was measured in Earl's buffer at a pH 7.4 of at 37 degree Centigrade; type: physicochemical
Outline: (§1)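 Decomposition was tracked by UV spectroscopy as the fall in absorbance over time at the compound's λmax. Half-life came from the slope of a log plot of extent of decomposition against time, assuming first-order kinetics. Line 4 used Earl's buffer (NaCl, NaHCO3, glucose, KCl, NaH2PO4, HCl to pH 7.4). Lines 5-11 used Sorensen's phosphate buffer, with KH2PO4 and Na2HPO4 mixed to the stated pH.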

[3] = In vitro biological stability and half-life was measured in phosphate buffer at a pH of 7.4 at 37 degree Centigrade; type: physicochemical; conditions: pH 7.4; outline: as §1
[4] = In vitro biological stability and half-life was measured in phosphate buffer at a pH 7.5 of at 25 degree Centigrade; type: physicochemical; outline: as §1
Mus musculus [5] = test: Compound was evaluated in vivo for antitumor activity against TLX5R Lymphoma implanted mice and percentage increase in life span (%ILS(T/C)) was reported at a optimal dose of 5 mg/Kg five times daily
[6] = In vitro biological stability and half-life was measured in phosphate buffer at a pH of 7.5 at 25 degree Centigrade; type: physicochemical; conditions: pH 7.5; outline: as §1
Mus musculus [7] = test: Compound was evaluated in vivo for antitumor activity against TLX5R Lymphoma implanted mice and percentage increase in life span (%ILS(T/C)) was reported at a optimal dose of 20 mg/Kg five times daily.; type: functional
[8] = In vitro biological stability and half-life was measured by HPLC in TRIS buffer at a pH of 7.4 at 37 degree Centigrade; type: physicochemical; conditions: pH 7.4
Outline: (§2)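 Triazene incubated at 100 µg mL-1 in closed containers at 37 °C in pH 7.4 buffer: Earl's (NaCl, NaHCO3, glucose, KCl, NaH2PO4, HCl-adjusted) for line 1; 0.01 M Tris, HCl-adjusted, for line 2; Sorensen's KH2PO4/Na2HPO4 phosphate for line 3. Remaining triazene was followed by HPLC with 30% aqueous acetonitrile plus 0.1% diethylamine at 2 mL/min, and UV detection at the compound's λmax.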

[9] = In vitro biological stability and half-life was measured by HPLC in Earl's buffer at a pH of 7.4 at 37 degree Centigrade; type: physicochemical; conditions: pH 7.4; outline: as §2
[10] = In vitro biological stability and half-life was measured by HPLC in phosphate buffer at a pH of 7.4 at 37 degree Centigrade; type: physicochemical; conditions: pH 7.4; outline: as §2
[11] = In vitro biological stability and half-life was measured in phosphate buffer at a pH of 5.2 at 37 degree Centigrade; type: physicochemical; conditions: pH 5.2; outline: as §1
[12] = In vitro biological stability and half-life was measured in phosphate buffer at a pH of 2.5 at 37 degree Centigrade; type: physicochemical; conditions: pH 2.5; outline: as §1
[13] = In vitro biological stability and half-life was measured in phosphate buffer at a pH of 3.5 at 37 degree Centigrade; type: physicochemical; conditions: pH 3.5; outline: as §1
[14] = In vitro biological stability and half-life was measured in phosphate buffer at a pH of 4.5 at 37 degree Centigrade; type: physicochemical; conditions: pH 4.5; outline: as §1

Compound: CN(CO)/N=N/c1ccc(C(N)=O)cc1
- ILS (T/C) (Mus musculus [1]): 62%

Compound: CCN=NNc1ccc(C#N)cc1
- half-life [2]: 18.3 min

Compound: CC(=O)c1ccc(/N=N/N(C)CO)cc1
- ILS (T/C) (Mus musculus [1]): 72%
- half-life [3]: 14.5 min

Compound: CCN(CO)/N=N/c1ccc(C#N)cc1
- ILS (T/C) (Mus musculus [1]): 0%

Compound: CN(CO)/N=N/c1ccc(C#N)cc1
- ILS (T/C) (Mus musculus [1]): 54%

Compound: CCN=NNc1ccc(C(=O)OC)cc1
- half-life [4]: 9 min

Compound: COC(=O)c1ccc(/N=N/N(C)CO)cc1
- ILS (T/C) (Mus musculus [5]): 0%
- ILS (T/C) (Mus musculus [1]): 120%
- half-life [3]: 12.6 min
- half-life [6]: 22 min

Compound: C/N=N/Nc1ccccc1
- half-life [3]: 3.5 min

Compound: CN/N=N/c1ccc(C(=O)OC)cc1
- ILS (T/C) (Mus musculus [1]): 87%
- half-life [3]: 12.1 min
- half-life [6]: 35 min
- ILS (T/C) (Mus musculus [7]): 4%

Compound: CN=NNc1ccc(C(C)=O)cc1
- half-life [8]: 36.2 min
- half-life [3]: 13.8 min
- half-life [9]: 66.6 min
- half-life [10]: 15.1 min

Compound: CCN(CO)N=Nc1ccc(C(=O)OC)cc1
- half-life [4]: 7 min

Compound: CN=NNc1ccc(C#N)cc1
- half-life [2]: 99 min

Compound: COC(=O)c1ccc(/N=N/N(C)C)cc1
- ILS (T/C) (Mus musculus [1]): 58%
- half-life [6]: > 1440 min
- ILS (T/C) (Mus musculus [7]): 0%

Compound: CCN=NNc1ccc(C(C)=O)cc1
- half-life [9]: 15.1 min

Compound: COC(=O)c1ccc(/N=N/N(C)COC(=O)c2ccccc2)cc1
- ILS (T/C) (Mus musculus [1]): 31%
- half-life [6]: 26.5 min

Compound: CC(=O)c1ccc(/N=N/N(C)C)cc1
- half-life [11]: > 1440 min
- ILS (T/C) (Mus musculus [1]): 65%
- half-life [12]: 1.23 min
- half-life [3]: > 1440 min
- half-life [13]: 11.8 min
- half-life [14]: 108 min
- ILS (T/C) (Mus musculus [7]): 0%
